We go through two compounds from ChEMBL document CHEMBL1123747, “N-methyl derivatives of the 5-HT2 agonist 1-(4-bromo-2,5-dimethoxyphenyl)-2-aminopropane” (J Med Chem, 1987).

The structures appear in SMILES notation. Active and inactive are the calls of the source. No cut-off for these calls is given here.

Assay [1] concerns the target T1, Serotonin 2 (5-HT2) receptor (Rattus norvegicus, UniProt P30994+P08909+P14842). The assay can be described thus: Affinity towards [3H]- DOB -labeled 5-hydroxytryptamine 2 receptor sites in rat cortical homogenates.
Assay [2] relates to Rattus norvegicus. The assay can be described thus: The mean responses per minute during the 2.5 min extinction session in the stimulus-generation studies was calculated at dose 0.3 mg/kg. The format is functional. In outline: (§1)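 Rats were trained on a two-lever drug-versus-saline discrimination (0.2 mg/kg ip training dose, VI 15-s, food reward). Challenge doses were given ip 15 min before a 2.5-min extinction test, in random order, to groups of 3–6 rats, with at least three training sessions between tests. Response rate is responses per minute over the extinction session.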

Assay [3] deals with Rattus norvegicus. Kind of assay: The number of responses made on the (R)(-)-DOB appropriate lever, generation studies was calculated at dose 0.6 mg/kg. The class given is functional. In short, it runs like this: (§2)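 Male Sprague-Dawley rats (n = 6) were trained on a two-lever operant task for sweetened-milk reward to discriminate 0.2 mg/kg (R)-(-)-DOB-HCl ip from 1.0 mL/kg 0.9% saline, with a VI 15-s schedule and 15-min sessions. Test doses were given ip 15 min before a 2.5-min extinction session, in random order, to groups of 3-6 rats. Read-out was % drug-lever responses; fewer than five total responses counted as disrupted.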

In assay [4] the test system is Rattus norvegicus. The assay can be described thus: The mean responses per minute during the 2.5 min extinction session in the stimulus-generation studies was calculated at dose 1.2 mg/kg. The format is functional. In outline:
as §1

Assay [5] has as its system Rattus norvegicus. The assay can be described thus: The mean responses per minute during the 2.5 min extinction session in the stimulus-generation studies was calculated at dose 0.6 mg/kg. The class given is functional. In outline:
as §1

Assay [6] concerns Rattus norvegicus. Kind of assay: The mean responses per minute during the 2.5 min extinction session in the stimulus-generation studies was calculated at dose 1.3 mg/kg. The format is functional. In outline: as §1
The subject of assay [7] is Rattus norvegicus. Kind of assay: The number of responses made on the (R)(-)-DOB appropriate lever, generation studies was calculated at dose 1.5 mg/kg; NR means not responding. More on the design: dose 1.5 mg/kg. The format is functional, organism-based. In outline: as §2
For assay [8], the system named is Rattus norvegicus. The assay can be described thus: The number of responses made on the (R)(-)-DOB appropriate lever, generation studies was calculated at dose 1.4 mg/kg; NR means not responding. The class given is functional, organism-based. Also noted: dose 1.4 mg/kg. In short, it runs like this: as §2
Assay [9] relates to Rattus norvegicus. Kind of assay: The number of animals responding per number of animals receiving the drug (2/6)in the stimulus-generation studies was calculated at dose 1.5 mg/kg. The format is functional. In short, it runs like this:
(§3)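 Male Sprague-Dawley rats were trained to discriminate 0.2 mg/kg ip training drug from saline (two levers, VI 15-s, milk reward). Test doses were given ip 15 min pre-session in random order to groups of 3–6. In the 2.5-min extinction session, rats making fewer than five total responses were counted as disrupted. N is animals responding over animals dosed.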

Assay [10] concerns Rattus norvegicus. The assay can be described thus: The number of animals responding per number of animals receiving the drug (3/3)in the stimulus-generation studies was calculated at dose 1.0 mg/kg. The class given is functional. In short, it runs like this: as §3
Assay [11] has as its target T1, Serotonin 2 (5-HT2) receptor. Kind of assay: Affinity towards [3H]- ketanserin-labeled 5-hydroxytryptamine 2 receptor sites in rat cortical homogenates. In short, it runs like this:
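Label was 0.4 nM [3H]ketanserin, with 11 competitor concentrations run in triplicate and nonspecific binding defined by 1 μM cinanserin. Bound ligand was filtered onto glass fibre and counted by scintillation. IC50 came from nonlinear regression; Ki = IC50/(1+[D]/KD).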

Assay [12] has as its system Rattus norvegicus. Kind of assay: The number of responses made on the (R)(-)-DOB appropriate lever, generation studies was calculated at dose 1.0 mg/kg. The class given is functional. In outline: as §2
The species named for assay [13] is Rattus norvegicus. Kind of assay: The compound was tested for effective dose ( ED 50) against stimulus generation with rats trained to discriminate (R) (-)-DOB from saline. The format is functional. In outline: (§4)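 Male Sprague-Dawley rats (n = 6) on a two-lever operant task for sweetened milk, VI 15-s schedule. Trained to discriminate 0.2 mg/kg ip training drug from 1.0 mL/kg 0.9% saline, 15 min pre-session. Test doses were given ip in random order to groups of 3–6, with 15-min pretreatment and a 2.5-min extinction session. ED50 was calculated from dose-response data.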

Assay [14] deals with Rattus norvegicus. Kind of assay: The number of animals responding per number of animals receiving the drug(2/6) in the stimulus-generation studies was calculated at dose 1.4 mg/kg. The class given is functional. In short, it runs like this: as §3
Assay [15] concerns Rattus norvegicus. The assay can be described thus: The number of animals responding per number of animals receiving the drug (5/5)in the stimulus-generation studies was calculated at dose 1.3 mg/kg. The class given is functional. In short, it runs like this: as §3
Assay [16] concerns Rattus norvegicus. The assay can be described thus: The mean responses per minute during the 2.5 min extinction session in the stimulus-generation studies was calculated at dose 1.0 mg/kg. The format is functional. In outline: as §1
The subject of assay [17] is Rattus norvegicus. Kind of assay: The number of animals responding per number of animals receiving the drug(3/4) in the stimulus-generation studies was calculated at dose 1.2 mg/kg. The class given is functional. In short, it runs like this: as §3
Assay [18] has as its system Rattus norvegicus. The assay can be described thus: The number of responses made on the (R)(-)-DOB appropriate lever, generation studies was calculated at dose 0.3 mg/kg. The class given is functional. In outline:
as §2

Assay [19] deals with Rattus norvegicus. The assay can be described thus: The number of animals responding per number of animals receiving the drug (3/3) in the stimulus-generation studies was calculated at dose 0.3 mg/kg. The class given is functional. In outline: as §3
Assay [20] deals with Rattus norvegicus. Kind of assay: The number of animals responding per number of animals receiving the drug (4/4)in the stimulus-generation studies was calculated at dose 0.6 mg/kg. The class given is functional. In outline:
as §3

Assay [21] deals with Rattus norvegicus. Kind of assay: The number of responses made on the (R)(-)-DOB appropriate lever, generation studies was calculated at dose 1.3 mg/kg. The class given is functional. In short, it runs like this:
as §2

For assay [22], the system named is Rattus norvegicus. The assay can be described thus: The number of responses made on the (R)(-)-DOB appropriate lever, generation studies was calculated at dose 1.2 mg/kg. The class given is functional. In short, it runs like this:
as §2

The species entered for assay [23] is Rattus norvegicus. Kind of assay: The number of animals responding per number of animals receiving the drug(4/4) in the stimulus-generation studies was calculated at dose 1.1 mg / kg. The format is functional. In short, it runs like this: as §3
Assay [24] is filed under the species Rattus norvegicus. Kind of assay: The mean responses per minute during the 2.5 min extinction session in the stimulus-generation studies was calculated at dose 1.1 mg / kg. The format is functional. In short, it runs like this: as §1
For assay [25], the species on record is Rattus norvegicus. Kind of assay: The number of responses made on the (R)(-)-DOB appropriate level, generation studies was calculated at dose 1.1 mg / kg. The format is functional. In outline: as §2
The species entered for assay [26] is Rattus norvegicus. Kind of assay: The mean responses per minute during the 2.5 min extinction session in the stimulus-generation studies was calculated at dose 0.2 mg / kg. The format is functional. In short, it runs like this: as §1
The species entered for assay [27] is Rattus norvegicus. Kind of assay: The number of animals responding per number of animals receiving the drug(3/3) in the stimulus-generation studies was calculated at dose 0.2 mg / kg. The class given is functional. In outline: as §3
The species entered for assay [28] is Rattus norvegicus. Kind of assay: The mean responses per minute during the 2.5 min extinction session in the stimulus-generation studies was calculated at dose 0.4 mg / kg. The format is functional. In outline: as §1
The species named for assay [29] is Rattus norvegicus. The assay can be described thus: The mean responses per minute during the 2.5 min extinction session in the stimulus-generation studies was calculated at dose 0.7 mg / kg. The class given is functional. In outline:
as §1

For assay [30], the species on record is Rattus norvegicus. The assay can be described thus: The number of animals responding per number of animals receiving the drug(3/3) in the stimulus-generation studies was calculated at dose 0.7 mg / kg. The class given is functional. In short, it runs like this:
as §3

The species entered for assay [31] is Rattus norvegicus. The assay can be described thus: The number of responses made on the (R)(-)-DOB appropriate level, generation studies was calculated at dose 0.4 mg / kg. The format is functional. In outline:
as §2

Assay [32] is filed under the species Rattus norvegicus. Kind of assay: The number of responses made on the (R)(-)-DOB appropriate level, generation studies was calculated at dose 0.2 mg / kg. The class given is functional. In outline: as §2
The species named for assay [33] is Rattus norvegicus. Kind of assay: The number of responses made on the (R)(-)-DOB appropriate level, generation studies was calculated at dose 0.7 mg / kg. The class given is functional. In short, it runs like this:
as §2

The species named for assay [34] is Rattus norvegicus. The assay can be described thus: The number of animals responding per number of animals receiving the drug(3/4) in the stimulus-generation studies was calculated at dose 0.4 mg / kg. The format is functional. In outline: as §3
The species entered for assay [35] is Rattus norvegicus. Kind of assay: The compound was tested for effective dose ( ED 50) against stimulus generation with rats trained to discriminate (R) (-)-DOB from saline. The class given is functional. In outline:
as §4

Consider `CNC(C)Cc1cc(OC)c(Br)cc1OC` (stereo not given), for which the Ki was determined as 0.0077 µM in assay [1] and 0.079 µM in assay [11]. Besides, the Response rate was 11.6 in the assay with Rattus norvegicus [2]; 13.3 in the assay with Rattus norvegicus [4]; 13.6 with Rattus norvegicus [5]; 8 with Rattus norvegicus [6]; 12 in the assay on Rattus norvegicus [16]. The Responding is given as 28% in the assay with Rattus norvegicus [3]; 50% in the assay on Rattus norvegicus [12]; 12% in the assay with Rattus norvegicus [18]; 82% in the assay with Rattus norvegicus [21]; 70% in the assay on Rattus norvegicus [22]. The Responding entry in the assay on Rattus norvegicus [7] and in the assay with Rattus norvegicus [8] was “inactive” throughout. Also, the “No. of animals responding/animals receiving drug” value is listed as 2 in the assay on Rattus norvegicus [9]; 3 in the assay with Rattus norvegicus [10]; 2 in the assay on Rattus norvegicus [14]; 5 in the assay on Rattus norvegicus [15]; 3 with Rattus norvegicus [17]; 3 with Rattus norvegicus [19]. Also, in the assay on Rattus norvegicus [20], the “No. of animals responding/animals receiving drug” value is 4. Besides, it took a dose of 0.82 mg/kg to reach the 50% effect level in the assay listed under Rattus norvegicus [13] (ED50).

Consider `COc1cc(C[C@H](C)N)c(OC)cc1Br`, for which the “No. of animals responding/animals receiving drug” value in the assay listed under Rattus norvegicus [23] is listed as 4; in the assay filed under Rattus norvegicus [27], 3; in the assay filed under Rattus norvegicus [30], 3; in the assay filed under Rattus norvegicus [34], 3. The Response rate in the assay listed under Rattus norvegicus [24] is 10.8; in the assay filed under Rattus norvegicus [26], 12; in the assay listed under Rattus norvegicus [28], 10.5; in the assay filed under Rattus norvegicus [29] it was 10.8. In addition, the Responding in the assay filed under Rattus norvegicus [25] was 82%; in the assay listed under Rattus norvegicus [31], 48%; in the assay listed under Rattus norvegicus [32], 3%; in the assay listed under Rattus norvegicus [33] it was 63%. In the assay filed under Rattus norvegicus [35], this compound had an ED50 of 0.56 mg/kg.

The term Ki denotes the dissociation constant of the complex between target and ligand, obtained from inhibition or displacement. By ED50 is commonly meant the midpoint of the dose-response relation. Lower therefore signals an effect at a small dose.
